Results: ChEMBL document CHEMBL1126798, “Keto/enol epoxy steroids: a new structural class of HIV-1 Tat inhibitors” (J Med Chem, 1993)

Assays:
[1] = Therapeutic index against HIV-1 whole cell assay was determined, expressed as the ratio of IC50s of cell cytotoxicity to that of HIV replication; details: human immunodeficiency virus 1, HIV-1 whole cell assay; read-out: Therapeutic index
In short: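 Cytotoxicity: uninfected H9 cells incubated 5 days with the same compound concentrations as the antiviral assay, viable cells counted by trypan blue exclusion. Ratio taken of the cytotoxic IC50 to the IC50 for HIV IIIB replication (p24 ELISA, 5 days, medium and compound renewed day 3).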

H9 = assay: Inhibition of HIV-1 replication in H9 cells infected with three different concentrations of HIV IIIB strain; assay type: functional, cell-based; details: Homo sapiens
In short: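 H9 cells infected at three HIV IIIB inoculum levels, then exposed to 3-5 compound concentrations for 5 days. Fresh media and compound replaced on day 3. p24 antigen in culture media measured by ELISA on the final day, mean OD with n = 4 per dose. IC50 found for at least two viral doses, over 3-5 individual assays.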

Protein Tat = biological target: T1, Protein Tat (Human immunodeficiency virus type 1 group M subtype B (isolate PCV12)(HIV-1), UniProt P04326); assay: Inhibition of HIV-1 nuclear regulatory protein Tat; set-up: species or system Human immunodeficiency virus type 1 (CLONE 12)
T1 sequence (P04326 whole entry): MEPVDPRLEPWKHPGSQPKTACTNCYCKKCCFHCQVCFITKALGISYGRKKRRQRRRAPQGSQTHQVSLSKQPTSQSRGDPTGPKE
In short: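 SW480 cells co-transfected with an HIV-1 LTR-driven CAT reporter plasmid and an SV40 promoter-driven Tat plasmid. Cells incubated with dose-ranged compound for 48 h. Tat-induced expression read out as CAT enzyme activity. IC50 and 95% confidence intervals taken from percent-inhibition dose-response curves over 3-5 runs. Counter-screen used an SV40 promoter-driven CAT plasmid (Tat-independent).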

SMILES	selectivity ratio [1]	IC50 (H9) [µM]	IC50 (Protein Tat) [µM]
CC(=O)O[C@H]1CCC2C3CC[C@]45O[C@H]4C(O)=C(C(N)=O)C[C@]5(C)C3CC[C@@]21C (stereo not given in full)	1.6	2.4	2.6
C[C@]12CCC3C(CC[C@]45OC4C(O)=C(C(N)=O)C[C@]35C)C1CC[C@@H]2O (stereo not given in full)	6.5	1.2	14.3
O=C1CN=C(c2ccc[nH]2)c2cc(Cl)ccc2N1	5.9	0.6	4
CC(=O)O[C@H]1CC[C@H]2[C@@H]3CC[C@]45OC4C(=O)C(S(C)(=O)=O)C[C@]5(C)[C@H]3CC[C@]12C (stereo not given in full)	4.3	0.3	2.6
C[C@]12CC[C@H]3[C@@H](CC[C@]45OC4C(=O)C(S(C)(=O)=O)C[C@]35C)[C@@H]1CC[C@@H]2O (stereo not given in full)	3.9	1.4	8.4
